MC4R antagonist: antagonists of human melanocortin 4 receptor (MC4R); P32245; MC4R-expressing cells, MTII-stimulated cAMP, LANCE TR-FRET; inhibition, % at 6.5 µM; 360,000 tested, 0.48% active;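 active = inhibition above its plate's cutoff, the mean of tested wells on that plate plus 3 SD, cut at about 29% in these data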;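 note: 0% = Melanotan II alone and 100% = Melanotan II plus saturating MCL0020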
Target sequence (P32245 whole entry, looked up): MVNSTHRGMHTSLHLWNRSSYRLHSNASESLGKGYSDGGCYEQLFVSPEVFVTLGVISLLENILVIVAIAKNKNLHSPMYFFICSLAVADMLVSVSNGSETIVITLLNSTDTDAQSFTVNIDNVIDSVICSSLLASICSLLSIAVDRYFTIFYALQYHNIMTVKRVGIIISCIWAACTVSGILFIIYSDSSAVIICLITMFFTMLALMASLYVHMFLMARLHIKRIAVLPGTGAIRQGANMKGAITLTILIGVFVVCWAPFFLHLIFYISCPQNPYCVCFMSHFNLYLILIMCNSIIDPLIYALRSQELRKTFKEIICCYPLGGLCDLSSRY
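Assay system: human MC4R-expressing U2OS cells; reagent: Melanotan II stimulation of cells; dosing: 6.5 µM single dose; timing: compound 30 min, challenge 1 h, detection 1 h; signal: TR-FRET cAMP assay; replicates: one well per compound, no replicates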
TAAR1 antag: human TAAR1 antagonism | Q96RJ0 | CHO RD-HGA16 TAAR1, Fluo-8 calcium fluorescence, antagonist | inhibition, % at 3 µM | 360,000 tested, 1.5% active | AID 624466;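 active = inhibition above a per-plate cutoff, the mean inhibition of test compounds on that plate plus 3 SD, cut at about 49% in these data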;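 note: 0% = DMSO plus EC80 beta-PEA response and 100% = DMSO alone without agonist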
Target sequence (Q96RJ0 whole entry, looked up): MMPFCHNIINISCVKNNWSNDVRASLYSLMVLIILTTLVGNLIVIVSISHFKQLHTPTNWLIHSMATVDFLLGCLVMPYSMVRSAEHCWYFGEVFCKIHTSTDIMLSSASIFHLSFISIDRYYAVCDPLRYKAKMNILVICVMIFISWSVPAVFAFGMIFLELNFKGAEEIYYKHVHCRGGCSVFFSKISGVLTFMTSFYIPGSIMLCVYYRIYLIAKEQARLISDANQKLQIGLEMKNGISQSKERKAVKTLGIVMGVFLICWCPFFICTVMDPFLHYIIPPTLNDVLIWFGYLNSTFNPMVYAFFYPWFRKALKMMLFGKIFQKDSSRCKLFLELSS
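System: RD-HGA16 CHO cells with stable hTAAR1 and Gα16 | Probe or stimulus: EC80 β-phenethylamine stimulus | Dosing: 3 µM, single point | Times: Dye loading 75 min at 37 °C, then 30 min room temperature | Measured by: Fluo-8 calcium-sensitive fluorescence | Read-out basis: % inhibition of agonist calcium response | Replicates: n of 1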
Beta2AR agonist: activates human beta-2 adrenergic receptor causing internalization. P07550. Am2.2-beta2AR cells, FAP receptor internalization, flow cytometry. response, % (no concentration beside the values). 340,000 tested, 0.43% active. AID 504454;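 active = response above a set limit, near 3 SD of response in nonfluorescent compounds, cut at about 42% in these data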
MC4R barr agon: human MC4R agonism via beta-arrestin; P32245; U2OS MC4R beta-arrestin complementation, luminescence; percent of melanotan II response, DMSO zero; activation, % at 8.9 µM; 360,000 tested, 0.98% active;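 active = activation above a per-plate cutoff, the mean activation of sample wells on that plate plus 3 SD, cut at about 8% in these data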
HTR2A ag: mouse HTR2A agonism via beta-arrestin recruitment. P35363. CHO-K1 mHTR2A beta-arrestin complementation, luminescence; percent of 30 µM serotonin response. activation, % at 7.6 µM. 360,000 tested, 0.66% active;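 active = activation above a run cutoff, the mean activation of all tested compounds plus 3 SD, cut at about 14% in these data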;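 note: 0% = plate median of compound wells and 100% = 30 µM serotonin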
TAAR1 agonist: agonists of human TAAR1; 360,000 tested, 0.99% active; CHO RD-HGA16 TAAR1, Fluo-8 calcium fluorescence; vehicle wells 0%, saturating PEA agonist 100%; AID 624467; activation, % at 3 µM;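 active = activation above the mean activation of all test compounds in the run plus 3 SD, cut at about 38% in these data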
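Benchmarks: low control DMSO, high control PEA (EC100); System: CHO RD-HGA16 cells carrying human TAAR1 plus Gα16; Detection: Fluo-8 fluorescence, 5 s baseline then 140 s kinetic read; Schedule: 17-24 h plating, Fluo-8 75 min 37 °C, 30 min RT; Read-out basis: % activation from peak over basal fluorescence ratio, DMSO-to-PEA scaled.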
MOR ag counter: counter-screen for mouse HTR2A agonists: human mu opioid receptor agonists | shares compounds with HTR2A ag | U2OS OPRM1 beta-arrestin PathHunter, luminescence; DMSO 0%, DAMGO 9.3 µM 100% | 2,300 tested, 5.3% active | activation, % at 9.3 µM | AID 624380;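 active = mean activation above the mean of DMSO-only wells plus 3 SD, cut at about 0.5% in these data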
HTR2A ag conf: confirmation of mouse HTR2A serotonin receptor agonists | shares compounds with HTR2A ag | activation, % at 7.6 µM | CHO-K1 PathHunter beta-arrestin recruitment, luminescence; DMSO 0%, 30 µM serotonin 100% | 2,300 tested, 19% active;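 active = mean activation across triplicates above the hit threshold derived in the original primary screen, cut at about 15% in these data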
* hit, by the source's call; · = not tested or not shown. A selection: hits, their analogues and other compounds. The true share with any hit is near 4.3%.

SMILES	MC4R antagonist	TAAR1 antag	Beta2AR agonist	MC4R barr agon	HTR2A ag	TAAR1 agonist	MOR ag counter	HTR2A ag conf
Cc1ccc(C(=O)NCc2ccco2)cc1[N+](=O)[O-]	6	7	4	-1	1	4	·	·
CCCCC1Cc2[nH]c(=S)[nH]c(=O)c2C(c2ccc(F)cc2)O1 (centres undefined)	·	-20	·	·	3	1	·	·
C=CCNC(=O)/C(C#N)=C/c1c(N2CCN(c3cccc(Cl)c3)CC2)nc2c(C)cccn2c1=O	9	-3	2	-1	20*	-1	-1	6
O=C(NCCN1CCN(c2ccccc2F)CC1)C1CCCN(S(=O)(=O)c2cnc[nH]2)C1 (centres undefined)	-4	-13	1	0	19*	0	-1	60*
Cc1nc2c(-c3ccccc3)c(C)[nH]n2c(=O)c1Cc1ccccc1	10	22	-5	-1	59*	10	-1	33*
COc1ccc2cc(C(=O)N3CCCCCC3)sc(=O)c2c1OC	6	7	0	-1	-1	9	·	·
CCCc1nc2ccc(C(=O)OC)cn2c1Cc1ccccc1OC	·	5	·	·	·	-2	·	·
O=C(Nc1cccc(Br)c1)c1ccc(CSc2ccccc2)cc1	0	25	5	3	-5	2	·	·
CCCC(=O)Nc1nc(-c2ccc3c(c2)OCCO3)cs1	1	4	-15	-1	16*	1	-1	-6
Cc1cccc(OCC(O)CN2CCN(c3ccccn3)CC2)c1C (centres undefined)	13	-10	-2	0	19*	0	-1	40*
OC(c1ccc(F)cc1)c1nc(-c2cccc(C(F)(F)F)c2)cs1 (centres undefined)	9	2	·	6	23*	-1	0	-6
Nc1c(-c2ccc(F)cc2)nc2ncccn12	·	6	·	·	4	2	·	·
CC1(Cc2cc(Cl)ccc2C(F)(F)F)C(=O)Nc2cc(C(F)(F)F)ccc21 (centres undefined)	12	10	·	0	15*	-2	0	2
CC(=O)NC(Cc1ccc(C)cc1)C(=O)NC1CCN(c2ncccc2[N+](=O)[O-])CC1 (centres undefined)	2	12	1	0	-2	2	·	·
O=C(Nc1ccccc1)Nc1ccc2ocnc2c1	6	13	5	-1	1	20	·	·
CCC1(CCC(C)C)SC(N)=NC1=O (centres undefined)	6	-7	11	-2	0	2	·	·
COc1ccccc1-c1cnc(C(O)c2cc(C)c(OC)c(C)c2)[nH]1 (centres undefined)	-3	0	·	0	-2	3	·	·
O=C(Nc1ccc2c(c1)OCO2)c1cc(-c2cccc(O)c2)on1	-1	-3	7	-3	-2	4	·	·
Cc1csc(=O)n1CC(=O)OCC(=O)NNC(=O)c1ccc([N+](=O)[O-])cc1	0	-17	0	2	15*	1	0	1
OCC1(Cc2ccc(Cl)cc2)CCN(CCCc2ccccc2)CC1	1	-3	7	3	18*	15	0	44*
COc1ccc(S(N)(=O)=O)cc1C(=O)OCC(=O)N1c2ccccc2NC(=O)C1(C)C	-4	0	8	0	-3	15	·	·
Cc1ccc(Cl)cc1NC(=O)OCCN(C)C(=O)Nc1cc(Cl)ccc1C	·	-14	·	·	·	6	·	·
CC(C)(C)NC(=O)CCN(/N=C/c1ccncc1)C1=NS(=O)(=O)c2ccccc21	23	-11	4	-2	3	4	·	·
Cc1ccc(CNC(=O)Nc2ccc3c(c2)N(C)C(=O)CS3)cc1	10	21	-3	2	-5	9	·	·
CCN(CC)C1CCN(C(=O)c2cc(COc3ccc(-n4cncn4)cc3)on2)C1 (centres undefined)	5	-22	-6	2	16*	2	-1	-3
SMILES	MC4R antagonist	TAAR1 antag	Beta2AR agonist	MC4R barr agon	HTR2A ag	TAAR1 agonist	MOR ag counter	HTR2A ag conf
COC(=O)c1cc2ccsc2n1CC(=O)Nc1cc(Cl)ccc1OC	-4	1	-8	-2	19*	4	-1	-4
Nc1ncnc2c1ncn2[C@@H]1O[C@H](CO)[C@@H](O)[C@H]1O	4	5	6	-1	28*	1	-1	-2
COc1ccc(C(=O)OCC2CC(c3ccccc3)=NO2)cc1OC (centres undefined)	0	-8	1	-3	2	2	·	·
COc1ccccc1CNS(=O)(=O)c1ccc2c(c1)NC(=O)CO2	5	-17	-2	1	16*	2	-1	-2
CCn1c(CNC(=O)COc2ccc(C(C)C)cc2)nnc1SCC(=O)Nc1ccccc1C(C)C	14	14	4	3	18*	17	0	2
C[C@@H]1C=CCCO[C@]12C(=O)N(Cc1ccc(F)cc1)c1ccccc12	·	-12	·	·	·	-1	·	·
N#Cc1ccc(N[C@@H]2CCN3C(=O)c4ccccc4[C@@H]3C[C@H]2O)cc1	21	19	9	1	9	5	·	·
C[C@@H]1NS(=O)(=O)[C@H]2C[C@@H]3C=C[C@]2(O3)[C@H]1OC(=O)Nc1ccc(C(F)(F)F)cc1[N+](=O)[O-]	1	-12	-5	-1	0	2	·	·
COc1ccc(NC(=O)CSc2ccc(-c3ccccn3)nn2)cc1OC	14	-14	-13	-3	35*	5	-1	107*
Cc1cccc(NC(=O)CN(c2ccc(C(C)C)cc2)S(=O)(=O)c2c(C)nn(C)c2C)n1	10	13	3	-1	16*	-2	-1	-2
CN(C)C(=O)c1ccc(NC(=O)c2cccc(-n3cnnn3)c2)cc1	4	-22	·	1	0	2	·	·
Cc1nnc(SCC(=O)Nc2cc(Cl)ccc2Cl)n1CC1CCCO1 (centres undefined)	1	-3	-6	0	17*	2	0	-3
COc1cc2c(cc1OC)-c1cc(Nc3ccccc3C)nc(=O)n1CC2	-31	-5	12	2	18*	-3	0	0
Cc1ccc(C(=O)NCC(=O)N(C)Cc2ccccc2C)s1	3	-24	·	2	19*	1	-1	-3

Screens: PubChem, several laboratories
